ChEMBL document CHEMBL3244229, “Nonsteroidal antiinflammatory agents. 1. 5-Alkoxy-3-biphenylylacetic acids and related compounds as new potential antiinflammatory agenst” (J Med Chem, 1977)

Tests used:
[1] = Acute toxicity in ip dosed ddY mouse measured after 168 hrs; assay type: organism-based; details: in vivo
Method in brief: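 Male ddY mice, four per group, given a single ip injection; deaths assessed 168 h after dosing. LD50 calculated by the method of Weil.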

[2] = test system: Rattus norvegicus; assay: Antiinflammatory activity in Wistar rat assessed as inhibition of carrageenan-induced paw edema administered 30 mins prior challenge measured after 3 hrs; assay type: functional
Method in brief: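 Rats were dosed orally. Thirty minutes later, 1% carrageenan was injected subcutaneously into the plantar surface of the hind paw, and paw volume was remeasured 3 h afterward. Percent inhibition came from comparing the volume increase against a control group. ED50 (dose giving 50% inhibition) was derived from least-squares probit response vs log dose regression.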

[3] = test system: Mus musculus; assay: Analgesic activity in ip dosed ddY mouse assessed as prevention of pseudoavoidance reflex co-administered with 5 mg/kg, sc morphine hydrochloride by tail pinch method; assay type: functional
Method in brief: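 Groups of eight male ddY mice (25–30 g) got the compound ip as a suspension in 0.5% CMC, together with a threshold dose of morphine hydrochloride (5 mg/kg sc). The read-out was prevention of pseudoavoidance reflexes (biting, squeaking, looking backward) after tail pinching with forceps. ED50 was calculated by the Litchfield–Wilcoxon method.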

| SMILES | LD50 at 168 h [1] [mg/kg] | ED50 [2] [mg/kg] | ED50 [3] [mg/kg] |
| --- | --- | --- | --- |
| COc1cc(C(=O)O)cc(-c2ccc(Cl)cc2)c1 | 1130 | > 100 | – |
| COC(=O)Cc1cc(OC)cc(-c2ccc(Cl)cc2)c1 | 1600 | 35 | – |
| CCOC(=O)Cc1cc(O)cc(-c2ccc(Cl)cc2)c1 | > 1600 | > 100 | – |
| CCOc1cc(CC(=O)O)cc(-c2ccccc2)c1 | 400 | > 100 | – |
| CC(C)Cc1ccc(C(C)C(=O)O)cc1 (stereo unspecified) [IBUPROFEN] | 336 | 25 | 69 |
| CCOC(=O)Cc1cc(OC)cc(-c2ccc(Cl)cc2)c1 | 1130 | 29 | – |
| COc1cc(CC(=O)NO)cc(-c2ccc(Cl)cc2)c1 | > 1600 | > 100 | – |
| COc1cc(C)cc(CC(=O)O)c1 | 673 | > 100 | – |
| CCCCOc1cc(CC(=O)O)cc(-c2ccc(Cl)cc2)c1 | 237 | > 100 | – |
| COc1cc(CC(=O)O)cc(C(C)C)c1 | 1600 | > 100 | – |
| O=C(O)Cc1cc(O)cc(-c2ccc(Cl)cc2)c1 | 141 | > 100 | – |
| COc1cc(CC(=O)O)cc(C2CCCCC2)c1 | 564 | > 100 | – |
| COc1ccc(-c2cc(CC(=O)O)cc(OC)c2)cc1 | 636 | > 100 | 165 |
| CCOc1cc(CC(=O)O)cc(-c2ccc(Cl)cc2)c1 | 284 | 51 | – |
| CCCCOc1cc(C)cc(CC(=O)O)c1 | 673 | > 100 | – |
| COC(=O)Cc1cc(O)cc(-c2ccc(Cl)cc2)c1 | > 1600 | > 100 | – |
| COC(=O)Cc1cc(OS(C)(=O)=O)cc(-c2ccc(Cl)cc2)c1 | 1130 | > 100 | – |
| COc1cc(CC(=O)O)cc(-c2ccc(C)cc2)c1 | 566 | > 100 | – |

| SMILES | LD50 at 168 h [1] [mg/kg] | ED50 [2] [mg/kg] | ED50 [3] [mg/kg] |
| --- | --- | --- | --- |
| COc1cc(CC(=O)O)cc(-c2ccccc2)c1 | 566 | 60 | – |
| COc1cc(CC(=O)O)cc(-c2ccc(Cl)cc2)c1 | 570 | 11 | 38 |
| COc1cccc(CC(=O)O)c1 | 504 | > 100 | – |
| CCCCOc1cc(CC(=O)O)cc(-c2ccccc2)c1 | > 1600 | > 100 | – |
| COc1cc(CCC(=O)O)cc(-c2ccc(Cl)cc2)c1 | 284 | > 100 | – |
| COc1cc(CC(=O)O)cc(-c2ccc(F)cc2)c1 | 565 | 50 | – |
| CCCOc1cc(CC(=O)O)cc(-c2ccc(Cl)cc2)c1 | 400 | 97 | – |
| CCCCCOc1cc(CC(=O)O)cc(-c2ccccc2)c1 | 1130 | > 100 | – |
| COc1cc(CC(=O)O)cc(-c2ccc(Cl)cc2Cl)c1 | 336 | 70 | – |
| CCCCCOc1cc(CC(=O)O)cc(-c2ccc(Cl)cc2)c1 | 475 | > 100 | – |
| CCCOc1cc(CC(=O)O)cc(-c2ccccc2)c1 | 475 | > 100 | – |
| CC(C)COc1cc(CC(=O)O)cc(-c2ccc(Cl)cc2)c1 | 139 | > 100 | – |
| COc1cc(CC(=O)O)cc(-c2ccccc2Cl)c1 | 252 | 39 | 195 |
| Cc1cc(CC(=O)O)cc(OCC(C)C)c1 | 1000 | > 100 | – |
| CC(C)COc1cc(CC(=O)O)cc(-c2ccccc2)c1 | 566 | > 100 | – |
| COc1cc(CCO)cc(-c2ccc(Cl)cc2)c1 | 673 | 47 | – |
| COC(=O)Cc1cc(OC(C)=O)cc(-c2ccc(Cl)cc2)c1 | > 1600 | > 100 | – |
| COc1cc(CC(N)=O)cc(-c2ccc(Cl)cc2)c1 | > 1600 | > 100 | – |
